In ChEMBL document CHEMBL3616436, “Synthesis, cytotoxicity and antimicrobial activity of thiourea derivatives incorporating 3-(trifluoromethyl)phenyl moiety” (Eur J Med Chem, 2015):
≈ marks a conversion by molar mass, not a printed value. Calls of active or inactive are those of the source. The rule behind the calls is not given here.

Legend:
[1] = test system: Human immunodeficiency virus 1; experiment: Antiviral activity against HIV1 3B infected in human MT4 cells assessed as protection against virus-induced cytopathogenicity by MTT assay; type: functional, organism-based; details: Human immunodeficiency virus 1, 3B
[2] = test system: Mammalian orthoreovirus 1; experiment: Antiviral activity against Reovirus type-1 ATCC VR-214 infected in BHK cells assessed as protection against virus-induced cytopathogenicity after 3 to 4 days by MTT assay; type: functional, cell-based; details: Mammalian orthoreovirus 1, ATCC VR-214, BHK
How it was run: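 Cells seeded in 96-well plates (BHK 5x10^4, MDBK 3x10^4 cells/well), grown overnight to confluence, infected at m.o.i. 0.01 (BHK for Reo-1, MDBK for BVDV); serial compound dilutions in maintenance medium with 0.5% inactivated FBS added after 1 h; viability by MTT after 3–4 days at 37°C; EC50 for 50% protection by linear regression.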

[3] = Cytotoxicity against African green monkey Vero 76 cells assessed as cell viability after 48 to 96 hrs by crystal violet staining; type: cell-based; details: chlorocebus sabaeus
[4] = test system: Poliovirus 1; experiment: Antiviral activity against Poliovirus type 1 ATCC VR-1562 infected in African green monkey Vero 76 cells assessed as reduction of virus-plaque formation after 2 days by crystal violet staining; type: functional, organism-based; details: Enterovirus C, ATCC VR-1562, Vero, 48 h
[5] = test system: Staphylococcus aureus; experiment: Antimicrobial activity against Staphylococcus aureus ATCC 6538 at 400 ug after 18 hrs by disc-diffusion method; type: functional; details: ATCC 6538, 18 h, read-out: IZ
How it was run: (§1)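 Disc diffusion on Mueller-Hinton II agar per CLSI; 9 mm paper discs loaded with 400 µg compound from DMSO solution, dried, placed on agar; growth inhibition zone diameter read after 18 h at 35°C.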

[6] = test system: Bacillus subtilis; experiment: Antimicrobial activity against Bacillus subtilis ATCC 6633 at 400 ug after 18 hrs by disc-diffusion method; type: functional; details: ATCC 6633, 18 h, read-out: IZ; how it was run: as §1
[7] = test system: Bacillus cereus; experiment: Antimicrobial activity against Bacillus cereus ATCC 11778 at 400 ug after 18 hrs by disc-diffusion method; type: functional; details: ATCC 11778, 18 h, read-out: IZ; how it was run: as §1
[8] = test system: Micrococcus luteus; experiment: Antimicrobial activity against Micrococcus luteus ATCC 10240 at 400 ug after 18 hrs by disc-diffusion method; type: functional; details: ATCC 10240, 18 h, read-out: IZ; how it was run: as §1
[9] = test system: Micrococcus luteus; experiment: Antimicrobial activity against Micrococcus luteus ATCC 9341 at 400 ug after 18 hrs by disc-diffusion method; type: functional; details: ATCC 9341, 18 h, read-out: IZ; how it was run: as §1
[10] = test system: Proteus vulgaris; experiment: Antimicrobial activity against Proteus vulgaris NCTC 4635 at 400 ug after 18 hrs by disc-diffusion method; type: functional; how it was run: as §1
[11] = test system: Staphylococcus aureus; experiment: Antimicrobial activity against Staphylococcus aureus NCTC 4163 after 18 hrs by twofold serial microdilution method; type: functional; details: NCTC 4163, 18 h
[12] = test system: Staphylococcus aureus; experiment: Antimicrobial activity against Staphylococcus aureus ATCC 29213 after 18 hrs by twofold serial microdilution method; type: functional; details: ATCC 29213, 18 h
[13] = test system: Staphylococcus epidermidis; experiment: Antimicrobial activity against Staphylococcus epidermidis ATCC 35984 after 18 hrs by twofold serial microdilution method; type: functional; details: ATCC 35984, 18 h
[14] = test system: Staphylococcus aureus; experiment: Antimicrobial activity against hospital methicillin-resistant Staphylococcus aureus 53/05 after 18 hrs by twofold serial microdilution method; type: functional; details: 53/05, 18 h
How it was run: (§2)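 Twofold serial microdilution in Mueller-Hinton broth. Compound stock was made in DMSO and diluted in sterile water. Tested range was 0.125–512 µg/mL. Final inoculum was 10^5 CFU/mL. Plates were incubated 18 h at 35 °C. MIC is the lowest concentration preventing visible growth.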

[15] = test system: Staphylococcus aureus; experiment: Antimicrobial activity against hospital methicillin-resistant Staphylococcus aureus 54/05 after 18 hrs by twofold serial microdilution method; type: functional; details: 54/05, 18 h; how it was run: as §2
[16] = test system: Staphylococcus aureus; experiment: Antimicrobial activity against hospital methicillin-resistant Staphylococcus aureus 573/11 after 18 hrs by twofold serial microdilution method; type: functional; details: 573/11, 18 h; how it was run: as §2
[17] = test system: Staphylococcus epidermidis; experiment: Antimicrobial activity against hospital methicillin-resistant Staphylococcus epidermidis 23/04 after 18 hrs by twofold serial microdilution method; type: functional; details: 23/04, 18 h; how it was run: as §2
[18] = test system: Staphylococcus epidermidis; experiment: Antimicrobial activity against hospital methicillin-resistant Staphylococcus epidermidis 24/04 after 18 hrs by twofold serial microdilution method; type: functional; details: 24/04, 18 h; how it was run: as §2
[19] = test system: Staphylococcus epidermidis; experiment: Antimicrobial activity against hospital methicillin-resistant Staphylococcus epidermidis 62/04 after 18 hrs by twofold serial microdilution method; type: functional; details: 62/04, 18 h; how it was run: as §2
[20] = test system: Staphylococcus epidermidis; experiment: Antimicrobial activity against hospital methicillin-resistant Staphylococcus epidermidis 63/04 after 18 hrs by twofold serial microdilution method; type: functional; details: 63/04, 18 h; how it was run: as §2
[21] = test system: Staphylococcus epidermidis; experiment: Antimicrobial activity against hospital methicillin-resistant Staphylococcus epidermidis 151/04 after 18 hrs by twofold serial microdilution method; type: functional; details: 151/04, 18 h; how it was run: as §2
[22] = test system: Staphylococcus aureus; experiment: Ratio of ciprofloxacin MIC to compound MIC for hospital methicillin-resistant Staphylococcus aureus 53/05 after 18 hrs by twofold serial microdilution method; type: functional
How it was run: (§3)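 Ratio of MICs for ciprofloxacin and test agent, each from twofold serial broth microdilution in Mueller-Hinton broth following CLSI guidelines. DMSO stock was diluted in sterile water to 0.125–512 µg/mL, with a final inoculum of 10^5 CFU/mL.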

[23] = test system: Staphylococcus aureus; experiment: Ratio of ciprofloxacin MIC to compound MIC for hospital methicillin-resistant Staphylococcus aureus 57/05 after 18 hrs by twofold serial microdilution method; type: functional; how it was run: as §3
[24] = test system: Staphylococcus aureus; experiment: Ratio of ciprofloxacin MIC to compound MIC for hospital methicillin-resistant Staphylococcus aureus 81/05 after 18 hrs by twofold serial microdilution method; type: functional; how it was run: as §3
[25] = test system: Staphylococcus aureus; experiment: Ratio of ciprofloxacin MIC to compound MIC for hospital methicillin-resistant Staphylococcus aureus 522/11 after 18 hrs by twofold serial microdilution method; type: functional; how it was run: as §3
[26] = test system: Staphylococcus aureus; experiment: Ratio of ciprofloxacin MIC to compound MIC for hospital methicillin-resistant Staphylococcus aureus 573/11 after 18 hrs by twofold serial microdilution method; type: functional; how it was run: as §3
[27] = test system: Staphylococcus epidermidis; experiment: Ratio of ciprofloxacin MIC to compound MIC for hospital methicillin-resistant Staphylococcus epidermidis […]/[…] after 18 hrs by twofold serial microdilution method; type: functional, 16/04
[28] = test system: Staphylococcus epidermidis; experiment: Ratio of ciprofloxacin MIC to compound MIC for hospital methicillin-resistant Staphylococcus epidermidis 24/04 after 18 hrs by twofold serial microdilution method; type: functional
[29] = test system: Staphylococcus epidermidis; experiment: Ratio of ciprofloxacin MIC to compound MIC for hospital methicillin-resistant Staphylococcus epidermidis 31/04 after 18 hrs by twofold serial microdilution method; type: functional; how it was run: as §3
[30] = test system: Staphylococcus epidermidis; experiment: Ratio of ciprofloxacin MIC to compound MIC for hospital methicillin-resistant Staphylococcus epidermidis 76/04 after 18 hrs by twofold serial microdilution method; type: functional; how it was run: as §3
[31] = test system: Staphylococcus epidermidis; experiment: Ratio of ciprofloxacin MIC to compound MIC for hospital methicillin-resistant Staphylococcus epidermidis 151/04 after 18 hrs by twofold serial microdilution method; type: functional; how it was run: as §3
[32] = test system: Mycobacterium tuberculosis; experiment: Antimycobacterial activity against drug-sensitive Mycobacterium tuberculosis Spec. 192; type: functional
How it was run: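 Classical test-tube successive-dilution method in Youmans' modification of Proskauer and Beck liquid medium with 10% bovine serum. Inoculum came from 14-day cultures. DMSO stock was 10 mg/mL, diluted geometrically in medium. Tubes were incubated at 37 °C. Concentrations tested were 3.1, 6.2, 12.5, 25, 50 and 100 µg/ml. MIC is the minimum concentration inhibiting growth relative to compound-free tubes.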

Row | SMILES | EC50 [1] [µM] | EC50 [2] [µM] | CC50 [3] [µM] | EC50 [4] [µM] | zone of inhibition at 400 µg/disc [5] [mm] | zone of inhibition at 400 µg/disc [6] [mm] | zone of inhibition at 400 µg/disc [7] [mm] | zone of inhibition at 400 µg/disc [8] [mm] | zone of inhibition at 400 µg/disc [9] [mm] | MIC [11] [µg/mL] | MIC [12] [µg/mL] | MIC [13] [µg/mL] | MIC [14] [µg/mL] | MIC [15] [µg/mL] | MIC [16] [µg/mL] | MIC [17] [µg/mL] | MIC [18] [µg/mL] | MIC [19] [µg/mL] | MIC [20] [µg/mL] | MIC [21] [µg/mL] | other results
1 | Fc1ccc(NC(=S)Nc2cccc(C(F)(F)F)c2)cc1Cl | > 8 | > 10 | 20 | > 20 | 30 | 30 | 25 | 30 | 32 | 1 (≈ 2.87 µM) | 1 (≈ 2.87 µM) | 2 (≈ 5.73 µM) | 1 (≈ 2.87 µM) | 1 (≈ 2.87 µM) | 0.5 (≈ 1.43 µM) | 1 (≈ 2.87 µM) | 1 (≈ 2.87 µM) | 0.5 (≈ 1.43 µM) | 0.5 (≈ 1.43 µM) | 2 (≈ 5.73 µM) | zone of inhibition at 400 µg/disc ([10]; NCTC 4635, 18 h, read-out: IZ): 14 mm; Ratio [22]: 128; Ratio [23]: 128; Ratio [24]: 128; Ratio [25]: 128; Ratio [26]: 128; Ratio [27]: 128; Ratio [28]: 128; Ratio [29]: 128; Ratio [30]: 128; Ratio [31]: 128; MIC [32]: 50 µg/mL (≈ 143 µM)
2 | FC(F)(F)c1cccc(NC(S)=NCc2ccccc2)c1 | > 45 | > 45 | 35 | > 35 | 15 | 16 | 15 | 15 | 19 | 16 (≈ 51.6 µM) | 8 (≈ 25.8 µM) | 16 (≈ 51.6 µM) | 8 (≈ 25.8 µM) | 8 (≈ 25.8 µM) | 16 (≈ 51.6 µM) | 16 (≈ 51.6 µM) | 16 (≈ 51.6 µM) | 16 (≈ 51.6 µM) | 16 (≈ 51.6 µM) | 16 (≈ 51.6 µM) | inhibition zone (IZ) [10]: inactive; Ratio [22]: 128; Ratio [23]: 128; Ratio [24]: 128; Ratio [25]: 128; Ratio [26]: 128; Ratio [27]: 128; Ratio [28]: 128; Ratio [29]: 128; Ratio [30]: 128; Ratio [31]: 128; MIC [32]: 25 µg/mL (≈ 80.6 µM)
3 | FC(F)(F)c1cccc(NC(=S)NCCc2ccccc2)c1 | > 8.8 | > 29 | 46 | > 46 | 15 | 16 | 16 | 15 | 18 | 8 (≈ 24.7 µM) | 8 (≈ 24.7 µM) | 8 (≈ 24.7 µM) | 8 (≈ 24.7 µM) | 8 (≈ 24.7 µM) | 16 (≈ 49.3 µM) | 8 (≈ 24.7 µM) | 16 (≈ 49.3 µM) | 8 (≈ 24.7 µM) | 8 (≈ 24.7 µM) | 16 (≈ 49.3 µM) | inhibition zone (IZ) [10]: inactive; Ratio [22]: 128; Ratio [23]: 128; Ratio [24]: 128; Ratio [25]: 128; Ratio [26]: 128; Ratio [27]: 128; Ratio [28]: 128; Ratio [29]: 128; Ratio [30]: 128; Ratio [31]: 128; MIC [32]: 100 µg/mL (≈ 308 µM)
